Source: ChEMBL document CHEMBL1123488, “Agents for the treatment of brain edema. 2. [(2,3,9,9a-Tetrahydro-3-oxo-9a-substituted-1H-fluoren-7-yl)oxy]+ ++alkanoi c acids and some of their analogues” (J Med Chem, 1986)

Legend:
Felis catus [1] = species: Felis catus; test: Compound was tested for inhibition of HCO3- dependent swelling of cat cerebrocortical slices at concentration of (10e-11) M; type: functional
In short: (§1)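 Cerebrocortical slices were weighed and incubated in Warburg flasks at 22 °C in medium of KCl 27, NaCl 100, glucose 10 and KH2PO4 1.2 mmol/L (27 mM K+ HEPES). HCO3- (5 mM) was added from the side arm for the final 40 min, and the compound was present throughout the 60 min. Swelling = (final − initial wet weight)/initial wet weight × 100. Two-tailed t-test versus 27 K + HCO3-.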

Felis catus [2] = species: Felis catus; test: Compound was tested for inhibition of HCO3- dependent swelling of cat cerebrocortical slices at concentration of (10e-13) M; type: functional; in short: as §1
Felis catus [3] = species: Felis catus; test: Compound was tested for inhibition of HCO3- dependent swelling of cat cerebrocortical slices at concentration of (10e-7) M; type: functional; in short: as §1
Felis catus [4] = species: Felis catus; test: Compound was tested for inhibition of HCO3- dependent swelling of cat cerebrocortical slices at concentration of (10e-8) M; type: functional; in short: as §1
Felis catus [5] = species: Felis catus; test: Compound was tested for inhibition of chloride ion uptake in cat cerebrocortical slices at concentration of (10e-12) M; type: functional
In short: (§2)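 Slices were incubated 60 min at 22 °C in 27 mM K+ medium with 5 mM HCO3- added for the last 40 min, with the compound present throughout. Slices were then filtered off, reweighed and homogenized (10% w/v) in 1 N perchloric acid. The supernatant was assayed for electrolytes, expressed as µmol/g initial wet weight. Two-tailed t-test versus 27 K + HCO3-.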

Felis catus [6] = species: Felis catus; test: Compound was tested for inhibition of chloride ion uptake in cat cerebrocortical slices at concentration of (10e-13) M; type: functional; in short: as §2
Felis catus [7] = species: Felis catus; test: Compound was tested for inhibition of chloride ion uptake in cat cerebrocortical slices at concentration of (10e-8) M; type: functional; in short: as §2
Felis catus [8] = species: Felis catus; test: Compound was tested for inhibition of chloride ion uptake in cat cerebrocortical slices at concentration of (10e-9) M; type: functional; in short: as §2
Felis catus [9] = species: Felis catus; test: Compound was tested for inhibition of sodium ion uptake in cat cerebrocortical slices at concentration of (10e-10) M; type: functional
Felis catus [10] = species: Felis catus; test: In vitro concentration required for 50% inhibition of swelling of cat cerebrocortical slices; type: functional; conditions: read-out: I50
In short: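 Cat cortical slices were weighed and incubated 60 min at 22 °C in 27 mM K+ medium, with HCO3- added for the last 40 min and inhibitor present throughout. Swelling = (final − initial wet weight)/initial wet weight × 100. The HCO3−-dependent increment was taken as the target. I50 is the molarity giving 50% inhibition, read from the concentration–response curve.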

Felis catus [11] = species: Felis catus; test: Compound was tested for inhibition of sodium ion uptake in cat cerebrocortical slices at concentration of (10e-13) M; type: functional
Felis catus [12] = species: Felis catus; test: Compound was tested for inhibition of sodium ion uptake in cat cerebrocortical slices at concentration of (10e-7) M; type: functional
Felis catus [13] = species: Felis catus; test: Compound was tested for inhibition of sodium ion uptake in cat cerebrocortical slices at concentration of (10e-8) M; type: functional
Felis catus [14] = species: Felis catus; test: Compound was tested for inhibition of sodium ion uptake in cat cerebrocortical slices at concentration of (10e-9 )M; type: functional
Felis catus [15] = species: Felis catus; test: Compound was tested for inhibition of sodium ion uptake in cat cerebrocortical slices at concentration of (10e-11) M; type: functional
Felis catus [16] = species: Felis catus; test: Compound was tested for inhibition of K+ ion uptake in cat cerebrocortical slices at concentration of (10e-13) M; type: functional; in short: as §2
Felis catus [17] = species: Felis catus; test: Compound was tested for inhibition of K+ ion uptake in cat cerebrocortical slices at concentration of (10e-11) M; type: functional; in short: as §2
Cavia porcellus [18] = species: Cavia porcellus; test: Compound was tested for inhibition of potassium ion uptake in guinea pig cerebrocortical slices at concentration of (10e-7) M; type: functional; in short: as §2
Cavia porcellus [19] = species: Cavia porcellus; test: Compound was tested for inhibition of potassium ion uptake in guinea pig cerebrocortical slices at concentration of (10e-8) M; type: functional; in short: as §2
Cavia porcellus [20] = species: Cavia porcellus; test: Compound was tested for inhibition of potassium ion uptake in guinea pig cerebrocortical slices at concentration of (10e-9) M; type: functional
Cavia porcellus [21] = species: Cavia porcellus; test: Compound was tested for inhibition of sodium ion uptake in guinea pig cerebrocortical slices at concentration of (10e-6) M; type: functional
Cavia porcellus [22] = species: Cavia porcellus; test: Compound was tested for inhibition of sodium ion uptake in guinea pig cerebrocortical slices at concentration of (10e-7) M; type: functional
Cavia porcellus [23] = species: Cavia porcellus; test: Compound was tested for inhibition of sodium ion uptake in guinea pig cerebrocortical slices at concentration of (10e-9) M; type: functional
Cavia porcellus [24] = species: Cavia porcellus; test: Compound was tested for inhibition of HCO3- dependent swelling of guinea pig cerebrocortical slices at concentration of (10e-11) M; type: functional; in short: as §1
Cavia porcellus [25] = species: Cavia porcellus; test: Compound was tested for inhibition of HCO3- dependent swelling of guinea pig cerebrocortical slices at concentration of (10e-6) M; type: functional; in short: as §1
Cavia porcellus [26] = species: Cavia porcellus; test: Compound was tested for inhibition of potassium ion uptake in guinea pig cerebrocortical slices at concentration of (10e-11) M; type: functional; in short: as §2
Cavia porcellus [27] = species: Cavia porcellus; test: Compound was tested for inhibition of potassium ion uptake in guinea pig cerebrocortical slices at concentration of (10e-6) M; type: functional; in short: as §2
Rattus norvegicus [28] = species: Rattus norvegicus; test: Compound was tested for inhibition of chloride ion uptake in rat cerebrocortical slices at concentration of (10e-4) M; type: functional; in short: as §2
Rattus norvegicus [29] = species: Rattus norvegicus; test: Compound was tested for inhibition of potassium ion uptake in rat cerebrocortical slices at concentration of (10e-8) M; type: functional
Rattus norvegicus [30] = species: Rattus norvegicus; test: Compound was tested for inhibition of sodium ion uptake in rat cerebrocortical slices at concentration of (10e-3) M; type: functional
Rattus norvegicus [31] = species: Rattus norvegicus; test: Compound was tested for inhibition of sodium ion uptake in rat cerebrocortical slices at concentration of (10e-8) M; type: functional
Rattus norvegicus [32] = species: Rattus norvegicus; test: Compound was tested for inhibition of HCO3- dependent swelling of rat cerebrocortical slices at concentration of (10e-3) M; type: functional; in short: as §1
Rattus norvegicus [33] = species: Rattus norvegicus; test: Compound was tested for inhibition of HCO3- dependent swelling of rat cerebrocortical slices at concentration of (10e-4) M; type: functional; in short: as §1
Rattus norvegicus [34] = species: Rattus norvegicus; test: Compound was tested for inhibition of HCO3- dependent swelling of rat cerebrocortical slices at concentration of (10e-8) M; type: functional; in short: as §1
Cavia porcellus [35] = species: Cavia porcellus; test: Compound was tested for inhibition of HCO3- dependent swelling of guinea pig cerebrocortical slices at concentration of (10e-12) M; type: functional; in short: as §1
Felis catus [36] = test: In vivo activity in the acceleration-deceleration head injury assay at dose of 5 mg/kg; 1/19
Felis catus [37] = test: In vivo activity in the acceleration-deceleration head injury assay at dose of 1 mg/kg; 12/25
Felis catus [38] = test: In vivo activity in the acceleration-deceleration head injury assay at dose of 10 mg/kg; 15/19
Felis catus [39] = test: In vivo activity in the acceleration-deceleration head injury assay at dose of 2.5 mg/kg; 5/21

Work on CCCC12CCC(=O)C=C1c1c(cc(OCC(=O)O)c(Cl)c1Cl)C2 (single isomer, unassigned; (+)) yielded a Swelling (Felis catus [1]) of 19.1%, a Swelling (Felis catus [2]) of 27.3% and a Swelling (Felis catus [3]) of 20%. It also gave a Swelling (Felis catus [4]) of 18.6%, an Activity (Felis catus [5]) of 90.5 and an Activity (Felis catus [6]) of 98.5. It also gave an Activity (Felis catus [7]) of 89.1, an Activity (Felis catus [8]) of 89.3 and an Activity (Felis catus [9]) of 86.9. The IC50 (Felis catus [10]) was 0.02 nM, the Activity (Felis catus [11]) was 107.3 and the Activity (Felis catus [12]) was 86. For the same compound, the Activity (Felis catus [13]) was 87.2, the Activity (Felis catus [14]) was 85.6 and the Activity (Felis catus [15]) was 86.4. For the same compound, the Activity (Felis catus [16]) was 87.6, the Activity (Felis catus [17]) was 88.8 and the Activity (Cavia porcellus [18]) was 88.1. For the same compound, the Activity (Cavia porcellus [19]) was 90.8, the Activity (Cavia porcellus [20]) was 95.9 and the Activity (Cavia porcellus [21]) was 115. It also gave an Activity (Cavia porcellus [22]) of 125.4, an Activity (Cavia porcellus [23]) of 110 and a Swelling (Cavia porcellus [24]) of 27.6%. The Swelling (Cavia porcellus [25]) was 26.8%, the Activity (Cavia porcellus [26]) was 88.9 and the Activity (Cavia porcellus [27]) was 95. For the same compound, the Activity (Rattus norvegicus [28]) was 92.3, the Activity (Rattus norvegicus [29]) was 75.4 and the Activity (Rattus norvegicus [30]) was 132.4. For the same compound, the Activity (Rattus norvegicus [31]) was 118.9, the Swelling (Rattus norvegicus [32]) was 19.1% and the Swelling (Rattus norvegicus [33]) was 22.8%. For the same compound, the Swelling (Rattus norvegicus [34]) was 20.9%, the Swelling (Cavia porcellus [35]) was 30.9% and the Deaths (Felis catus [36]) was 1. It also gave a Deaths (Felis catus [37]) of 12, a Deaths (Felis catus [38]) of 15 and a Deaths (Felis catus [39]) of 5.
